ChEMBL document CHEMBL2375241, “Dioscin restores the activity of the anticancer agent adriamycin in multidrug-resistant human leukemia K562/adriamycin cells by down-regulating MDR1 via a mechanism involving NF-κB signaling inhibition” (J Nat Prod, 2013)
pIC50: −log10 of the molar value. Active and inactive are the calls of the source. The calls are words filed in the database; no cut-off is given here.

Assays:
Format in all cases: cell-based
[1] = Cytotoxicity against human K562/ADR cells assessed as cell viability after 48 hrs by MTT assay
Procedure, shortened: (§1)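 Cells grown in RPMI 1640 with 10% FBS at 37 °C, 5% CO2; K562/ADR kept off ADR for 2 weeks before use. Cells seeded at 4 × 10^3 per well, exposed to 0.1–100 μM for 48 h. MTT added for 4 h, then SDS–isobutanol–HCl solubilisation overnight, absorbance read at 570 nm. IC50 from three experiments.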

K562 = experiment: Cytotoxicity against human K562 cells assessed as cell viability after 48 hrs by MTT assay; procedure, shortened: as §1
[2] = Inhibition of NFkappaB signaling in human K562/ADR cells assessed as inhibition of TNFalpha-induced NFkappaB promoter activity at 0.1 to 0.3 uM after 24 hrs by luciferase reporter gene assay
Procedure, shortened: (§2)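 Cells plated overnight, then transiently co-transfected with hMDR1-Luc or NF-κB-Luc plus pRL-SV Renilla plasmid by lipofection. Exposed to compound and TNF-α for 24 h. Firefly luciferase normalised to Renilla in a dual-luciferase readout.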

[3] = Inhibition of NFkappaB signaling-mediated MDR1 activity in human K562/ADR cells assessed as increase in intracellular accumulation of adriamycin at 0.3 uM incubated for 24 hrs followed by adriamycin addition measured after 1 hr by flow cytometric analysis (reference value: 46.3%)
Procedure, shortened: (§3)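 K562/ADR cells, 4 × 10^6 per well, pretreated with 0.3 μM for 24 h at 37 °C; K562 and untreated K562/ADR run alongside. All incubated with 25 μM ADR for 1 h at 37 °C and washed three times with ice-cold PBS. ADR autofluorescence read by flow cytometry (ex 488 nm, em 575 nm) as mean intensity; three experiments.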

[4] = Inhibition of NFkappaB signaling-mediated MDR1 activity in human K562/ADR cells assessed as increase in intracellular accumulation of adriamycin at 0.3 uM incubated for 24 hrs followed by adriamycin addition measured after 1 hr by flow cytometric analysis relative to K562 cells; procedure, shortened: as §3
[5] = Inhibition of NFkappaB signaling in human K562/ADR cells assessed as downregulation of MDR1 expression at 0.3 uM measured for 24 hrs by Western blot analysis
Procedure, shortened: (§4)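 K562/ADR cells treated with 0.3 μM for 0–48 h, or with various concentrations for 24 h, at 37 °C. Total protein extracted and 60 μg run on 10% SDS-PAGE, then PVDF. Blots probed with MDR1 antibody (1:100) and β-actin (1:500), detected by ECL. Band density normalised to β-actin; triplicate.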

[6] = Inhibition of NFkappaB signaling-mediated MDR1 activity in human K562/ADR cells assessed as potentiation of adriamycin-induced cytotoxicity after 48 hrs by MTT assay
[7] = Inhibition of NFkappaB signaling in human K562/ADR cells assessed as downregulation of MDR1 mRNA expression at 0.3 uM measured after 24 to 48 hrs by qRT-PCR analysis
Procedure, shortened: (§5)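 K562/ADR cells exposed to 0.3 μM for 0–48 h, or to various concentrations for 24 h. RNA isolated with TRIzol, then qRT-PCR: 95 °C 30 s, then 40 cycles of 95 °C 5 s and 60 °C 20 s. MDR1 quantified by ΔΔCT against β-actin; triplicate.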

[8] = Inhibition of NFkappaB signaling in human K562/ADR cells assessed as downregulation of MDR1 expression at 0.3 uM measured after 24 to 48 hrs by Western blot analysis; procedure, shortened: as §4
[9] = target: T1, NF-kappa-B inhibitor alpha (Homo sapiens) (UniProt P25963); experiment: Inhibition of TNFalpha-induced IkappaB-alpha phosphorylation in human K562/ADR cells assessed as decrease in NKkappaB activity at 0.3 uM measured at 12 to 48 hrs by Western blot analysis
T1 sequence (whole entry): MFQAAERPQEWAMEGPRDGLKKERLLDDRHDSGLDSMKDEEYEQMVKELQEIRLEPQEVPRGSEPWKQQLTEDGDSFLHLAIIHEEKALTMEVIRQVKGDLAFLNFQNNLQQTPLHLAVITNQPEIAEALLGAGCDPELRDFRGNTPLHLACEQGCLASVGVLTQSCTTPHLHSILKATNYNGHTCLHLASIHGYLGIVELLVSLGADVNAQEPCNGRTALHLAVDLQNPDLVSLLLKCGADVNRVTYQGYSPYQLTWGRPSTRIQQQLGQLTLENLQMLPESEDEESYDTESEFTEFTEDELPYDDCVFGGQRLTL
Procedure, shortened: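 K562/ADR cells incubated with 0.3 μM for 0–48 h, then TNF-α for 30 min. Lysates blotted for phospho-IκB-α Ser32/36 (1:1000) and β-actin, detected by ECL. Densities normalised to β-actin; three experiments.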

[10] = Inhibition of NFkappaB signaling in human K562/ADR cells assessed as inhibition of TNFalpha-induced MDR1 promoter activity at 0.1 to 0.3 uM after 24 hrs by luciferase reporter gene assay; procedure, shortened: as §2
[11] = Inhibition of NFkappaB signaling in human K562/ADR cells assessed as inhibition of TNFalpha-induced MDR1 expression at 0.3 uM after 24 hrs by Western blot analysis
Procedure, shortened: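 K562/ADR cells incubated 24 h with 0.3 μM plus 5 nM TNF-α. Lysates blotted for MDR1 (1:100) with β-actin (1:500) as loading control, detected by ECL. Densities normalised to β-actin; three experiments.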

[12] = Inhibition of NFkappaB signaling in human K562/ADR cells assessed as downregulation of MDR1 mRNA expression at 0.3 uM measured for 24 hrs by qRT-PCR analysis; procedure, shortened: as §5

C[C@@H]1CC[C@@]2(OC1)O[C@H]1C[C@H]3[C@@H]4CC=C5C[C@@H](O[C@@H]6O[C@H](CO)[C@@H](O[C@@H]7O[C@@H](C)[C@H](O)[C@@H](O)[C@H]7O)[C@H](O)[C@H]6O[C@@H]6O[C@@H](C)[C@H](O)[C@@H](O)[C@H]6O)CC[C@]5(C)[C@H]4CC[C@]3(C)[C@H]1[C@@H]2C [DIOSCIN]
pIC50 ([1]; Homo sapiens, K562/Adr): 5.48
IC10 ([1]; human, k562/adr): 0.3 µM
pIC50 (K562; Homo sapiens, K562, 48 h): 5.33
IC10 (K562; human, k562, 48 h): 0.4 µM
inhibition [2]: Active
inhibition [3]: 78.4%
inhibition [4]: 59.8%
inhibition [5]: 91.4%
inhibition [6]: Active
inhibition [7]: 97.8%
inhibition [8]: 84.7%
inhibition [9]: Active
inhibition [10]: Active
inhibition [11]: Active
inhibition [12]: 93.1%
